Tests used:
Format in all cases: functional
M14 = test: Growth inhibition of human M14 cells
DU-145 = test: Growth inhibition of human DU145 cells
HCC 2998 = test: Growth inhibition of human HCC2998 cells assessed tumor cell growth at 10^-5 M; design: scale not given: the % may be the effect or the level left
In short: (§1)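 NCI 60-human-tumor-cell-line panel screen. Each compound was tested at a single concentration of 10^-5 M, and percent growth of tumor cells was recorded for each cell line. Growth inhibition was expressed from these percent-growth values.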

SF-295 = test: Growth inhibition of human SF295 cells
ACHN = test: Growth inhibition of human ACHN cells
NCI-H460 = test: Growth inhibition of human NCI-H460 cells assessed tumor cell growth at 10^-5 M; design: scale not given: the % may be the effect or the level left; in short: as §1
SN12C = test: Growth inhibition of human SN12C cells assessed tumor cell growth at 10^-5 M; design: scale not given: the % may be the effect or the level left; in short: as §1
CCRF-CEM = test: Growth inhibition of human CCRF-CEM cells
MDA-MB-468 [1] = test: Growth inhibition of human MDA-MB-468 cells
EKVX = test: Growth inhibition of human EKVX cells assessed tumor cell growth at 10^-5 M; design: scale not given: the % may be the effect or the level left; in short: as §1
OVCAR-8 = test: Growth inhibition of human OVCAR8 cells assessed tumor cell growth at 10^-5 M; design: scale not given: the % may be the effect or the level left; in short: as §1
MDA-MB-468 [2] = test: Growth inhibition of human MDA-MB-468 cells assessed tumor cell growth at 10^-5 M; design: scale not given: the % may be the effect or the level left; in short: as §1
SF-268 = test: Growth inhibition of human SF268 cells assessed tumor cell growth at 10^-5 M; design: scale not given: the % may be the effect or the level left; in short: as §1
MOLT-4 = test: Growth inhibition of human MOLT4 cells
IGROV-1 = test: Growth inhibition of human IGROV1 cells assessed tumor cell growth at 10^-5 M; design: scale not given: the % may be the effect or the level left; in short: as §1
UO-31 = test: Growth inhibition of human UO31 cells
SNB-75 [3] = test: Growth inhibition of human SNB75 cells assessed tumor cell growth at 10^-5 M; design: scale not given: the % may be the effect or the level left
In short: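 Single-dose screen at 10^-5 M across the 60 human tumor cell line panel, run to NCI standards. The value is the percent growth of each cell line in the presence of compound. Compounds active at this dose moved on to five-concentration testing (10^-4 to 10^-8 M).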

A498 = test: Growth inhibition of human A498 cells
SK-MEL-5 = test: Growth inhibition of human SK-MEL-5 cells assessed tumor cell growth at 10^-5 M; design: scale not given: the % may be the effect or the level left; in short: as §1
NCI/ADR-RES = test: Growth inhibition of human NCI/ADR-RES cells assessed tumor cell growth at 10^-5 M; design: scale not given: the % may be the effect or the level left; in short: as §1
HOP-62 = test: Growth inhibition of human HOP62 cells assessed tumor cell growth at 10^-5 M; design: scale not given: the % may be the effect or the level left; in short: as §1
HL-60(TB) = test: Growth inhibition of human HL-60(TB) cells assessed tumor cell growth at 10^-5 M; design: scale not given: the % may be the effect or the level left
In short: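 HL-60(TB), part of the 60-line panel, tested at a single concentration of 10^-5 M. The read-out is percent tumor cell growth relative to untreated growth.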

NCI-H522 = test: Growth inhibition of human NCI-H522 cells assessed tumor cell growth at 10^-5 M; design: scale not given: the % may be the effect or the level left; in short: as §1
SNB-75 [4] = test: Growth inhibition of human SNB75 cells
[5] = Growth inhibition of human RPMI8266 cells
CAKI-1 = test: Growth inhibition of human Caki1 cells assessed tumor cell growth at 10^-5 M; design: scale not given: the % may be the effect or the level left; in short: as §1
SW-620 = test: Growth inhibition of human SW620 cells
[6] = read-out: LC50 (the source's name)

Q: Which GI50 (M14) does the source give for `O=C1/C(=C\c2ccccn2)c2ccccc2N1c1c(Cl)cccc1Cl` here?
A: The GI50 was 1.7 µM.

Q: And the CC50 (M14; [6])?
A: Its CC50 is 7.7 µM.

Q: And the GI50 (DU-145)?
A: The GI50 was 2.1 µM.

Q: And the CC50 (DU-145; [6])?
A: Its CC50 is 9.1 µM.

Q: What about the Activity (HCC 2998) of the same compound?
A: Its Activity is -82.08%.

Q: And the GI50 (SF-295)?
A: Its GI50 is 1.7 µM.

Q: And the CC50 (SF-295; [6])?
A: Its CC50 is 13.8 µM.

Q: What about the GI50 (ACHN) of the same compound?
A: The GI50 was 1.8 µM.

Q: What about the CC50 (ACHN; [6]) of the same compound?
A: The CC50 was 7.2 µM.

Q: What about the Activity (NCI-H460) of the same compound?
A: Its Activity is -29.25%.

Q: What about the Activity (SN12C) of the same compound?
A: Its Activity is 18.08%.

Q: And the GI50 (CCRF-CEM)?
A: The GI50 was 3.2 µM.

Q: And the CC50 (CCRF-CEM; [6])?
A: Its CC50 is over 100 µM.

Q: And the GI50 (MDA-MB-468 [1])?
A: The GI50 was 0.9 µM.

Q: And the CC50 (MDA-MB-468 [1]; [6])?
A: The CC50 was 7.4 µM.

Q: What about the Activity (EKVX) of the same compound?
A: The Activity was 27.21%.

Q: What about the Activity (OVCAR-8) of the same compound?
A: The Activity was 4.47%.

Q: What about the Activity (MDA-MB-468 [2]) of the same compound?
A: Its Activity is -17.24%.

Q: And the Activity (SF-268)?
A: Its Activity is 7.81%.

Q: And the GI50 (MOLT-4)?
A: Its GI50 is 4.4 µM.

Q: And the LC50 (MOLT-4)?
A: Its LC50 is over 100 µM.

Q: What about the Activity (IGROV-1) of the same compound?
A: Its Activity is 8.25%.

Q: What about the GI50 (UO-31) of the same compound?
A: The GI50 was 1.4 µM.

Q: And the CC50 (UO-31; [6])?
A: The CC50 was 6 µM.

Q: What about the Activity (SNB-75 [3]) of the same compound?
A: The Activity was -17.92%.

Q: What about the GI50 (A498) of the same compound?
A: The GI50 was 2.9 µM.

Q: And the CC50 (A498; [6])?
A: Its CC50 is 72.4 µM.

Q: And the Activity (SK-MEL-5)?
A: Its Activity is 23.68%.

Q: What about the Activity (NCI/ADR-RES) of the same compound?
A: Its Activity is -26.73%.

Q: And the Activity (HOP-62)?
A: Its Activity is 5.17%.

Q: And the Activity (HL-60(TB))?
A: Its Activity is 1.39%.

Q: What about the Activity (NCI-H522) of the same compound?
A: The Activity was 36.79%.

Q: And the GI50 (SNB-75 [4])?
A: Its GI50 is 1.4 µM.

Q: What about the CC50 (SNB-75 [4]; [6]) of the same compound?
A: Its CC50 is 32.3 µM.

Q: And the GI50 [5]?
A: Its GI50 is 2.2 µM.

Q: And the CC50 [5, 6]?
A: The CC50 was over 100 µM.

Q: And the Activity (CAKI-1)?
A: The Activity was -1.37%.

Q: What about the GI50 (SW-620) of the same compound?
A: The GI50 was 1.9 µM.

— ChEMBL document CHEMBL1811814, “Synthesis and evaluation of indole, pyrazole, chromone and pyrimidine based conjugates for tumor growth inhibitory activities--development of highly efficacious cytotoxic agents” (Eur J Med Chem, 2010)
